≈ marks a conversion by molar mass, not a printed value. Calls of active or inactive are those of the source. No cut-off for these calls is given here.
Legend:
A-431 = assay: Cytotoxicity against human A431 cells assessed as reduction in cell viability after 48 hrs by CellTiter 96 aqueous one solution assay; format: cell-based; conditions: A-431, 48 h
Mycobacterium avium [1] = assay: Antimycobacterial activity against Mycobacterium avium CNCTC My 330/88 after 14 days; format: functional; conditions: CNCTC My 330/88, 336 h
Outline: (§1)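 M. avium was tested by microdilution in Šula's semisynthetic medium, with compounds dissolved in DMSO and serially diluted from 1000 down to 1. Inoculum was a 1.0 McFarland suspension diluted 10-5. Plates were incubated at 37 °C and read at 14 and 21 days. […] Isoniazid and rifampicin served as standards.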

Candida tropicalis = assay: Antifungal activity against Candida tropicalis ATCC 750 CCM 8264 at highest concentration measured after 24 to 48 hrs by alamar blue dye based broth microdilution assay; format: functional, organism-based
Mycobacterium avium [2] = assay: Antimycobacterial activity against Mycobacterium avium CNCTC My 330/88 after 21 days; format: functional; conditions: CNCTC My 330/88, 504 h; outline: as §1
[3] = Genotoxicity in Salmonella typhimurium TA100 at 30 uM in presence of rat liver S9 fraction by Ames test; format: toxicity, subcellular; conditions: salmonella enterica subsp. enterica serovar typhimurium, s9, 30 µM
Outline: (§2)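 Microplate fluctuation Ames reverse-mutation test following kit instructions; TA98 detects frameshift and TA100 base-exchange mutations. Compound at 30 µM final with Aroclor-1254-induced rat liver S9 plus cofactors.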

Pseudomonas aeruginosa = assay: Antibacterial activity against Pseudomonas aeruginosa ATCC 27853 CCM 3955 at highest concentration measured after 24 to 48 hrs by alamar blue dye based broth microdilution assay; format: functional, organism-based
[4] = test system: Mycobacterium tuberculosis; assay: Antimycobacterial activity against Mycobacterium tuberculosis H37Rv CNCTC My 331/88 after 21 days; format: functional; conditions: H37Rv CNCTC My 331/88, 504 h
Outline: (§3)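 M. tuberculosis strains (H37Rv and clinical MDR/XDR isolates) tested by microdilution in Šula's semisynthetic medium. Compounds were dissolved in DMSO and tested at 32 to 0.03 µM in twofold steps. Inoculum was a 1.0 McFarland suspension diluted 10-3. Plates were incubated at 37 °C and read at 14 and 21 days.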

Mycobacterium kansasii [5] = assay: Antimycobacterial activity against Mycobacterium kansasii 6509/96 after 7 days; format: functional; conditions: 6509/96, 168 h
Outline: (§4)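 Microdilution in Šula's semisynthetic medium; compounds in DMSO at 32–0.03 µM. Inoculum from 1.0 McFarland suspension diluted 10-4. […] Isoniazid and rifampicin as reference drugs.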

Escherichia coli = assay: Antibacterial activity against Escherichia coli ATCC 25922 CCM 3954 at highest concentration measured after 24 to 48 hrs by alamar blue dye based broth microdilution assay; format: functional, organism-based
[6] = test system: Staphylococcus epidermidis; assay: Antibacterial activity against Staphylococcus epidermidis at highest concentration measured after 24 to 48 hrs by alamar blue dye based broth microdilution assay; format: functional, organism-based
Mycobacterium kansasii [7] = assay: Antimycobacterial activity against Mycobacterium kansasii CNCTC My 235/80 after 21 days; format: functional; conditions: CNCTC My 235/80, 504 h; outline: as §4
Candida albicans [8] = assay: Antifungal activity against Candida albicans ATCC 24433 CCM 8320 at highest concentration measured after 24 to 48 hrs by alamar blue dye based broth microdilution assay; format: functional, organism-based
Klebsiella pneumoniae = assay: Antibacterial activity against Klebsiella pneumoniae at highest concentration measured after 24 to 48 hrs by alamar blue dye based broth microdilution assay; format: functional, organism-based
Candida parapsilosis = assay: Antifungal activity against Candida parapsilosis ATCC 22019 CCM 8260 at highest concentration measured after 24 to 48 hrs by alamar blue dye based broth microdilution assay; format: functional, organism-based
Aspergillus flavus = assay: Antifungal activity against Aspergillus flavus CCM 8363 at highest concentration measured after 24 to 48 hrs by alamar blue dye based broth microdilution assay; format: functional, organism-based
[9] = test system: Mycobacterium tuberculosis; assay: Antimycobacterial activity against XDR Mycobacterium tuberculosis Praha 131 after 21 days; format: functional; conditions: Praha 131, 504 h; outline: as §3
Mycobacterium kansasii [10] = assay: Antimycobacterial activity against Mycobacterium kansasii 6509/96 after 14 days; format: functional; conditions: 6509/96, 336 h; outline: as §4
HepG2 = assay: Cytotoxicity against human HepG2 cells assessed as reduction in cell viability after 48 hrs by CellTiter 96 aqueous one solution assay; format: cell-based; conditions: HepG2, 48 h
Serratia marcescens = assay: Antibacterial activity against Serratia marcescens at highest concentration measured after 24 to 48 hrs by alamar blue dye based broth microdilution assay; format: functional, organism-based
[11] = Cytotoxicity against human HepG2 cells assessed as cell viability at 30 uM after 48 hrs by CellTiter 96 aqueous one solution assay relative to control; format: cell-based; conditions: read-out: Activity
Outline: (§5)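 HepG2 (DMEM, 10% FBS, 1 mM pyruvate) or A431 (DMEM, 10% FBS) seeded 10,000 cells/well, 24 h at 37 °C, 5% CO2, then 30 µM compound for 48 h. MTS reagent 60 min, absorbance 490 nm, background subtracted; 0.1% DMSO vehicle = 100%, 10% SDS = 0% viability.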

Lichtheimia corymbifera = assay: Antifungal activity against Lichtheimia corymbifera CCM 8077 at highest concentration measured after 24 to 48 hrs by alamar blue dye based broth microdilution assay; format: functional, organism-based
[12] = test system: Mycobacterium tuberculosis; assay: Antimycobacterial activity against Mycobacterium tuberculosis H37Rv CNCTC My 331/88 after 14 days; format: functional; conditions: H37Rv CNCTC My 331/88, 336 h; outline: as §3
[13] = test system: Trichophyton interdigitale; assay: Antifungal activity against Trichophyton interdigitale ATCC 9533 CCM 8377 at highest concentration measured after 72 to 120 hrs by alamar blue dye based broth microdilution assay; format: functional
Mycobacterium kansasii [14] = assay: Antimycobacterial activity against Mycobacterium kansasii 6509/96 after 21 days; format: functional; conditions: 6509/96, 504 h; outline: as §4
Aspergillus fumigatus = assay: Antifungal activity against Aspergillus fumigatus ATCC 204305 at highest concentration measured after 24 to 48 hrs by alamar blue dye based broth microdilution assay; format: functional, organism-based
Staphylococcus aureus [15] = assay: Antibacterial activity against Staphylococcus aureus subsp. aureus ATCC 29213 CCM 4223 at highest concentration measured after 24 to 48 hrs by alamar blue dye based broth microdilution assay; format: functional, organism-based
Mycobacterium kansasii [16] = assay: Antimycobacterial activity against Mycobacterium kansasii CNCTC My 235/80 after 14 days; format: functional; conditions: CNCTC My 235/80, 336 h; outline: as §4
Mycobacterium kansasii [17] = assay: Antimycobacterial activity against Mycobacterium kansasii CNCTC My 235/80 after 7 days; format: functional; conditions: CNCTC My 235/80, 168 h; outline: as §4
[18] = test system: Mycobacterium tuberculosis; assay: Antimycobacterial activity against XDR Mycobacterium tuberculosis Praha 131 after 14 days; format: functional; conditions: Praha 131, 336 h; outline: as §3
Pichia kudriavzevii = assay: Antifungal activity against Candida krusei ATCC 6258 CCM8271 at highest concentration measured after 24 to 48 hrs by alamar blue dye based broth microdilution assay; format: functional, organism-based
Staphylococcus aureus [19] = assay: Antibacterial activity against methicillin-resistant Staphylococcus aureus subsp. aureus ATCC 43300 CCM 4750 at highest concentration measured after 24 to 48 hrs by alamar blue dye based broth microdilution assay; format: functional, organism-based
Enterococcus faecalis = assay: Antibacterial activity against Enterococcus faecalis ATCC 29212 CCM 4224 at highest concentration measured after 24 to 48 hrs by alamar blue dye based broth microdilution assay; format: functional, organism-based
[20] = Genotoxicity in Salmonella typhimurium TA98 at 30 uM in presence of rat liver S9 fraction by Ames test; format: toxicity, subcellular; conditions: salmonella enterica subsp. enterica serovar typhimurium, s9, 30 µM; outline: as §2
[21] = Cytotoxicity against human A431 cells assessed as cell viability at 30 uM after 48 hrs by CellTiter 96 aqueous one solution assay relative to control; format: cell-based, A-431; conditions: read-out: Activity; outline: as §5
[22] = test system: Mycobacterium tuberculosis; assay: Antitubercular activity against Mycobacterium tuberculosis H37Rv; format: functional
Candida albicans [23] = assay: Antifungal activity against Candida albicans ATCC 24433 CCM 8320 measured after 24 to 48 hrs by alamar blue dye based broth microdilution assay; format: functional, organism-based
Staphylococcus aureus [24] = assay: Antibacterial activity against Staphylococcus aureus subsp. aureus ATCC 29213 CCM 4223 measured after 24 to 48 hrs by alamar blue dye based broth microdilution assay; format: functional, organism-based

Row | SMILES | IC50 (A-431) [µM] | MIC99 (Mycobacterium avium [1]) [µM] | MIC99 (Mycobacterium avium [2]) [µM] | MIC99 [4] [µM] | MIC99 (Mycobacterium kansasii [5]) [µM] | MIC99 (Mycobacterium kansasii [7]) [µM] | MIC99 (Mycobacterium kansasii [10]) [µM] | IC50 (HepG2) [µM] | viability at 48 h, 30 µM [11] [%] | MIC99 [12] [µM] | MIC99 (Mycobacterium kansasii [14]) [µM] | MIC99 (Mycobacterium kansasii [16]) [µM] | MIC99 (Mycobacterium kansasii [17]) [µM] | viability at 48 h, 30 µM [21] [%] | MIC [22] [µM] | other results
1 | O=[N+]([O-])c1cc(-c2nnc(SCc3ccc(Cl)c(Cl)c3)n2Cc2ccccc2)cc([N+](=O)[O-])c1 | > 30 | 62 (≈ 32 µg/mL) | 62 (≈ 32 µg/mL) | 0.25 (≈ 0.129 µg/mL) | 0.06 (≈ 0.031 µg/mL) | 0.25 (≈ 0.129 µg/mL) | 0.125 (≈ 0.0645 µg/mL) | > 30 | 103 | 0.25 (≈ 0.129 µg/mL) | 0.125 (≈ 0.0645 µg/mL) | 0.25 (≈ 0.129 µg/mL) | 0.25 (≈ 0.129 µg/mL) | 97 | – | Activity (Candida tropicalis): inactive; Activity [3]: Non-Toxic; Activity (Pseudomonas aeruginosa): inactive; Activity (Escherichia coli): inactive; Activity [6]: inactive; Activity (Candida albicans [8]): inactive; Activity (Klebsiella pneumoniae): inactive; Activity (Candida parapsilosis): inactive; Activity (Aspergillus flavus): inactive; MIC99 [9]: 0.25 µM (≈ 0.129 µg/mL); Activity (Serratia marcescens): inactive; Activity (Lichtheimia corymbifera): inactive; Activity [13]: inactive; Activity (Aspergillus fumigatus): inactive; Activity (Staphylococcus aureus [15]): inactive; MIC99 [18]: 0.125 µM (≈ 0.0645 µg/mL); Activity (Pichia kudriavzevii): inactive; Activity (Staphylococcus aureus [19]): inactive; Activity (Enterococcus faecalis): inactive; Activity [20]: Toxic
2 | COc1nc2ccc(Br)cc2cc1[C@@H](c1ccccc1)[C@@](O)(CCN(C)C)c1cccc2ccccc12 [BEDAQUILINE] | – | – | – | – | – | – | – | – | – | – | – | – | – | – | 0.05 (≈ 0.0278 µg/mL) | –
3 | O=[N+]([O-])c1cn2c(n1)OC[C@@H](OCc1ccc(OC(F)(F)F)cc1)C2 [PRETOMANID] | – | – | – | – | – | – | – | – | – | – | – | – | – | – | 0.05 to 0.7 (≈ 0.018 to 0.251 µg/mL) | –
4 | CSc1nnc(-c2cc([N+](=O)[O-])cc([N+](=O)[O-])c2)n1Cc1ccccc1 | > 30 | 500 (≈ 186 µg/mL) | 500 (≈ 186 µg/mL) | 1 (≈ 0.371 µg/mL) | 4 (≈ 1.49 µg/mL) | 4 (≈ 1.49 µg/mL) | 8 (≈ 2.97 µg/mL) | > 30 | 93 | 0.5 (≈ 0.186 µg/mL) | 8 (≈ 2.97 µg/mL) | 4 (≈ 1.49 µg/mL) | 2 (≈ 0.743 µg/mL) | 83 | – | Activity (Candida albicans [23]): Active; Activity (Staphylococcus aureus [24]): Active
